Hits are enriched below; roughly 0.77% of the tested compounds scored in any of these assays.
mIAP activ: activators of mouse IAP, primary screen, biochemical, luminescence, uHTS. intestinal alkaline phosphatase [Mus musculus]. muIAP, CDP-Star luminescence, 30 min; stronger effect = higher value; 1 = vehicle-only enzyme signal, 0 = enzyme-free wells. activation factor at 10 µM. 330,000 compounds, 0.24% hits. AID 2805, 2010;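 active = activation factor of at least 2 at 20 µM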
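Assay system: mouse IAP enzyme / Compound: DMSO-dissolved test compounds / Timing: 30 min, room temperature / Measured by: luminescence from enzymatic CDP-Star hydrolysis / Control set: DMSO-only wells, enzyme-free buffer wells as negative control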
mIAP block: inhibitors of mouse IAP, primary screen, biochemical, luminescence, uHTS; intestinal alkaline phosphatase [Mus musculus]; purified mouse IAP, CDP-Star luminescence, 30 min; inhibition, % at 10 µM; 330,000 compounds, 0.2% hits; AID 2806, 2010;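 active = inhibition of at least 40% at 10 µM in the primary screen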;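 note: plate controls were DMSO with enzyme for no effect and no enzyme wells for full effect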
hIAP activ: human IAP activators, primary screen, biochemical, luminescence, uHTS; Intestinal-type alkaline phosphatase (Homo sapiens), P09923; purified human IAP, CDP-Star luminescence, 30 min; stronger effect = higher value; 1 = vehicle-only enzyme, 0 = enzyme-free background; activation factor at 10 µM; 330,000 compounds, 0.16% hits; AID 2524, 2010;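 active = activation factor of the enzyme at least 2-fold when tested at 20 µM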
Target sequence (P09923 whole entry, looked up): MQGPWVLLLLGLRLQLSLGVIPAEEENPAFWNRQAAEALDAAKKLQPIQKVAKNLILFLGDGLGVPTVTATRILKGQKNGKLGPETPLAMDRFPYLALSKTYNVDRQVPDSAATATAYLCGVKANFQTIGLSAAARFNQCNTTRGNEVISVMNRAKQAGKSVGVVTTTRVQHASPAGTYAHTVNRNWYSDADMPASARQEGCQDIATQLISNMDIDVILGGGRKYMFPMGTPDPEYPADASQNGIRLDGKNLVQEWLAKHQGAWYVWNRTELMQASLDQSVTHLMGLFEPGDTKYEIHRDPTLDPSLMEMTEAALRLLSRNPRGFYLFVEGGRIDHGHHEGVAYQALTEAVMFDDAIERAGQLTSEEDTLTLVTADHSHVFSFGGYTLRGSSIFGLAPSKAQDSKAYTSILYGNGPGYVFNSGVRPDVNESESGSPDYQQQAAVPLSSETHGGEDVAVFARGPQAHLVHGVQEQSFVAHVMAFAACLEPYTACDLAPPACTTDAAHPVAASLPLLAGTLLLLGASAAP
bIAP act: bovine intestinal alkaline phosphatase activators, primary screen, biochemical, bovine IAP, CDP-star luminescence. alkaline phosphatase, intestinal [Bos taurus]. purified bovine IAP, 30 min; stronger effect = higher value; fold of DMSO-control signal, blank-subtracted. activation factor at 20 µM. 200,000 compounds, 0.17% hits. AID 1016, 2008;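 active = activation factor of 2 or more at 20 µM, a signal rise over negative controls twice the positive control's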
bIAP inhibitor: bovine intestinal alkaline phosphatase inhibitors, primary screen, selectivity assay for TNAP inhibitor project, biochemical, bovine IAP, CDP-star luminescence. 190,000 tested, under 10 active. inhibition, % at 20 µM. purified bovine IAP, 30 min. alkaline phosphatase, intestinal [Bos taurus]. AID 1019, 2008;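 active = over 50% inhibition of intestinal alkaline phosphatase at 20 µM in the single-dose screen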
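Assay system – bovine IAP enzyme · Quantity – bovine IAP at 1/65,000,000 final dilution · Detection – CDP-star luminescence signal · Times – 30 min reaction at room temperature · Also added – CDP-star substrate at 30 µM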
hIAP inh: human IAP inhibitors, primary screen, biochemical, luminescence, uHTS; Intestinal-type alkaline phosphatase (Homo sapiens), P09923; purified IAP, CDP-Star luminescence, 30 min; inhibition, % at 10 µM; 330,000 compounds, 0.12% hits; AID 2544, 2010;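 active = inhibition reaching a set limit with compound at 10 µM in the primary screen, cut at about 35% in these data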;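 note: plate controls were DMSO wells with enzyme for no effect and no-enzyme buffer wells for full effect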
* hit, by the source's call.

CCOC(=O)c1cccc(NC(=O)c2ccc(-n3cnnn3)cc2)c1 was read as mIAP activ 1.02, mIAP block -2.4, hIAP activ 0.915 and hIAP inh 8.5.
For COC(=O)c1ccc(OC(=O)CCN2c3ccccc3Sc3ccccc32)cc1 the results were mIAP activ 0.997, mIAP block 0.3, hIAP activ 0.93, bIAP act 5.1*, bIAP inhibitor -413.6 and hIAP inh 7.0.
O=C(Nc1ccccc1)Nc1nc(-c2ccc(F)c(F)c2)cs1 was read as mIAP activ 2.47*, mIAP block -147.1, hIAP activ 1.11 and hIAP inh -10.6.
Cc1cccc(C)c1NC(=O)NC1CC2CCC(C1)N2Cc1cccs1 (stereo unspecified) was read as mIAP activ 1.06, mIAP block -6.3, hIAP activ 1.01, bIAP act 1.1, bIAP inhibitor -12.2 and hIAP inh -1.2.
`Fc1ccc(CNC(=S)Nc2cccc(Cl)c2)cc1` gave mIAP activ 2.38*, mIAP block -137.9, hIAP activ 0.926, bIAP act 1.2, bIAP inhibitor -23.5 and hIAP inh 7.4.
COc1cccc(/C=C2\CCC(C3CCCC3)C2=O)c1OC (stereo unspecified) was read as mIAP activ 0.902, mIAP block 9.8, hIAP activ 1.09 and hIAP inh -8.9.
N#Cc1ccc(NC(=O)Nc2ccc(Oc3ccc(NC(=O)Nc4ccc(C#N)cc4)cc3)cc2)cc1 was read as mIAP activ 2.44*, mIAP block -144.2, hIAP activ 1.12 and hIAP inh -11.9.
`Cc1cccc(C(C)C)c1NC(=O)COC(=O)Cc1ccsc1` gave mIAP activ 0.991, mIAP block 0.9, hIAP activ 0.875, bIAP act 4.1*, bIAP inhibitor -306.6 and hIAP inh 12.5.
O=C(CN1CCN(C(=O)c2ccco2)CC1)Nc1ccccc1 was read as mIAP activ 0.99, mIAP block 1.0, hIAP activ 1.04 and hIAP inh -3.8.
`CCOC(=O)C1CCN(C(=O)COC(=O)CSc2ccccc2C)CC1` gave mIAP activ 1.17, mIAP block -16.8, hIAP activ 0.951 and hIAP inh 4.9.
For Cc1cc(C)c(C)c(S(=O)(=O)N(C)CCc2ccccn2)c1C the results were mIAP activ 0.986, mIAP block 1.4, hIAP activ 0.946 and hIAP inh 5.4.
Screening Cc1ccccc1NC(=S)NCc1ccc2c(c1)cc(C)n2C returned mIAP activ 1.27, mIAP block -27.0, hIAP activ 0.909, bIAP act 0.9, bIAP inhibitor 6.7 and hIAP inh 9.1.
O=C(N/C(=C/c1cccc([N+](=O)[O-])c1)C(=O)N1CCOCC1)c1ccc(Br)cc1 was read as mIAP activ 0.955, mIAP block 4.5, hIAP activ 0.849 and hIAP inh 15.1.
`O=C(Cn1cnc2ccccc2c1=O)NCCCN1CCCC1=O` gave mIAP activ 1.09, mIAP block -9.0, hIAP activ 0.844 and hIAP inh 15.6.
`Cc1ccccc1-c1oc(C)c(C)[n+]1[O-]` gave mIAP activ 1.15, mIAP block -15.1, hIAP activ 0.904, bIAP act 0.9, bIAP inhibitor 5.3 and hIAP inh 9.6.
Screening O=C(CCCc1ccccc1)Nc1ccnn1C1CCN(Cc2ccccc2F)CC1 returned mIAP activ 1.39, mIAP block -39.0, hIAP activ 1.89 and hIAP inh -88.8.
For Cc1ccc(N=C2NC(=O)/C(=C\c3ccco3)S2)cc1 the results were mIAP activ 0.546, mIAP block 45.4*, hIAP activ 0.96, bIAP act 0.9, bIAP inhibitor 9.7 and hIAP inh 4.0.
`Cc1nn(Cc2ccc(F)cc2)c(C)c1NC(=O)C1c2ccccc2Oc2ccccc21` gave mIAP activ 2.88*, mIAP block -188.1, hIAP activ 1.2, bIAP act 0.8, bIAP inhibitor 18.1 and hIAP inh -19.9.
`CC(=O)Nc1ccc(NC(=O)Nc2cccc(Cl)c2)cc1` gave mIAP activ 1.73, mIAP block -72.6, hIAP activ 1.22 and hIAP inh -22.0.
For COc1ccc(-c2[nH]ncc2C2N=C(N)Nc3nc4ccccc4n32)cc1 (stereo unspecified) the results were mIAP activ 1.24, mIAP block -24.1, hIAP activ 1.57, bIAP act 2.2*, bIAP inhibitor -119.7 and hIAP inh -57.3.
Screening Cc1nc([N+](=O)[O-])cn1CC(=O)c1ccc(OC(F)(F)F)cc1 returned mIAP activ 1.01, mIAP block -0.9, hIAP activ 1.17 and hIAP inh -17.0.
`COc1ccc(C2=NOC(Cn3nc(-c4ccccc4)cc3C(=O)NCc3ccc(C)cc3)C2)cc1` (stereo unspecified) gave mIAP activ 3.31*, mIAP block -231.1, hIAP activ 1.08 and hIAP inh -8.3.
`CCOc1ccc(NC(=O)CC(c2ccccc2)c2ccc(F)cc2)cc1` (stereo unspecified) gave mIAP activ 2.17*, mIAP block -117.0, hIAP activ 1.16, bIAP act 0.5, bIAP inhibitor 46.7 and hIAP inh -16.2.
For CC(Sc1nnc(-c2ccccc2)c(-c2ccccc2)n1)C(=O)NCC1CCCO1 (stereo unspecified) the results were mIAP activ 0.916, mIAP block 8.4, hIAP activ 0.963 and hIAP inh 3.7.
`Cc1noc(C)c1C(=O)Nc1ccc(S(=O)(=O)N2CCC(C)CC2)cc1` gave mIAP activ 0.494, mIAP block 50.6*, hIAP activ 1.12 and hIAP inh -11.6.
Screening COc1ccc(C2=NOC(Cn3nc(-c4ccccc4)cc3C(=O)NCc3cccc(C(F)(F)F)c3)C2)cc1 (stereo unspecified) returned mIAP activ 3.24*, mIAP block -223.7, hIAP activ 1.08 and hIAP inh -8.3.
`CC(C)CCNC(=O)Nc1ccc2c(c1)N(C)C(=O)CS2` gave mIAP activ 1.72, mIAP block -72.1, hIAP activ 1.13, bIAP act 0.8, bIAP inhibitor 21.0 and hIAP inh -13.2.

Bioassay records from PubChem.
